Our source for the Activity values is ChEMBL document CHEMBL1255196, “Radiosensitization of cancer cells by hydroxychalcones” (2010).

In assay [1] the test system is HT-29. Briefly: Phototoxicity against human HT-29 cells at 10 uM irradiated with 4 Gy/min. The assay is classed as functional, cell-based.
The subject of assay [2] is HT-29. Briefly: Cytotoxicity against human HT-29 cells assessed as plating efficiency at 10 uM. The assay is classed as functional. The procedure, abridged:
(§1)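 Colony formation assay of HT-29 cells exposed to drug or DMSO for 2 hr. Plating efficiency defined non-toxic concentrations, meaning plating efficiency above 80%. After 10 to 14 days colonies were fixed in 3:1 methanol/acetic acid for 15 min, stained with 0.5% crystal violet in methanol for 15 min, and counted to give percent survival.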

The subject of assay [3] is Nucleic Acid. Briefly: Induction of Hsf1 DNA binding affinity in human HT-29 cells at 8 uM after 2 hrs. The assay is classed as cell-based. The gist of the method:
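HT-29 cells were incubated with drug for 2 hr at 37°C (30 min is also stated for the treatment) and nuclear protein was extracted. Gel shift assay used a 32P-labelled rat Hsp70 heat shock element oligomer. Hsf1 identity was confirmed by antibody supershift.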

The subject of assay [4] is HT-29. Briefly: Induction in heat-induced cell killing in human HT-29 cells. The assay is classed as functional, cell-based. The gist of the method: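 HT-29 cells were treated with drug or DMSO and heated at 41°C for 2 hr. Medium was then replaced and cells grown 10-14 days. Colonies were stained and counted. Four flasks per condition.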
The test system of assay [5] is HT-29. Briefly: Phototoxicity against human HT-29 cells irradiated with 2 Gy/min. The assay is classed as functional, cell-based.
The test system of assay [6] is HT-29. Description: Cytotoxicity against human HT-29 cells assessed as plating efficiency at 25 uM. The assay is classed as functional. The procedure, abridged: as §1
Assay [7] has as its system HT-29. Description: Phototoxicity against human HT-29 cells assessed as polyploidy formation at 10 uM irradiated with 4 Gy/min. The assay is classed as functional, cell-based. The procedure, abridged:
(§2)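 They were fixed by adding cold 70% ethanol, washed in PBS, and stained with propidium iodide plus RNase for 30-45 min at 37°C. Flow cytometry scored polyploidy and sub-G0 cells 48 hr after irradiation.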

The test system of assay [8] is HT-29. Briefly: Cell cycle arrest in photoirradiated human HT-29 cells assessed as accumulation at subG0 phase after 48 hrs. It is filed as functional, cell-based. The gist of the method: as §2

The structures appear in SMILES notation. The source made the active and inactive calls. The calls are words filed in the database; no cut-off is given here.

For the compound `O=C(/C=C/c1ccccc1O)c1ccccc1O`, the result in assay [1], in assay [3] and in assay [4] was Active. Besides, the Activity in assay [2] is recorded as greater than 80%.
Turning to `O=C(/C=C/c1ccccc1)c1cc(O)ccc1O`, the results for the Activity entry in assay [5] and in assay [6] were “Dose-dependent effect” and greater than 80%, respectively. The outcome in assay [1], in assay [3], in assay [7] and in assay [8] was Active.
